Results taken from ChEMBL document CHEMBL3621107, “Ring fusion strategy for synthesis and lead optimization of sulfur-substituted anthra[1,2-c][1,2,5]thiadiazole-6,11-dione derivatives as promising scaffold of antitumor agents” (Eur J Med Chem, 2015).
pIC50: −log10 of the molar value.

What was measured:
[1] = test system: ACHN; experiment: Cytotoxicity against human ACHN cells assessed as cell growth at 10 uM after 48 hrs by SRB assay relative to control; assay type: functional; conditions: read-out: Activity
In short: (§1)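 First-stage NCI-60 screen by the NCI Developmental Therapeutics Program. Each compound was tested once at a single concentration of 10 μM against the 60-cell-line panel. Growth percentage was reported for each cell line.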

[2] = Cytotoxicity against human Hs578T cells assessed as cell growth at 10 uM after 48 hrs by SRB assay relative to control; assay type: functional; conditions: Hs-578T, read-out: Activity; in short: as §1
[3] = test system: SF-539; experiment: Cytotoxicity against human SF539 cells assessed as cell growth at 10 uM after 48 hrs by SRB assay relative to control; assay type: functional; conditions: SF-539, 48 h, read-out: Activity
In short: (§2)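 First-stage NCI DTP one-dose screen against the 60 human tumour cell line panel. Compounds were tested at a single 10 μM level, and results are given as growth percentage.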

[4] = test system: DU-145; experiment: Cytotoxicity against human DU145 cells after 72 hrs by MTT assay; assay type: functional, cell-based; conditions: DU-145, 72 h
In short: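 DU-145 cells grown in RPMI-1640 with 5% heat-inactivated fetal calf serum at 37 °C, 5% CO2. About 2×10^3 cells per well were seeded and incubated for 24 h. Compounds were dissolved in DMSO freshly and diluted into medium (vehicle 0.1% DMSO), then cells were exposed for 72 h. MTT was added for 3 h at 37 °C and absorbance read at 570 nm.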

[5] = test system: A498; experiment: Cytotoxicity against human A498 cells assessed as cell growth at 10 uM after 48 hrs by SRB assay relative to control; assay type: functional; conditions: A498, 48 h, read-out: Activity; in short: as §1
[6] = test system: M14; experiment: Cytotoxicity against human M14 cells assessed as cell growth at 10 uM after 48 hrs by SRB assay relative to control; assay type: functional; conditions: M14, 48 h, read-out: Activity; in short: as §1
[7] = test system: SF-295; experiment: Cytotoxicity against human SF295 cells assessed as cell growth at 10 uM after 48 hrs by SRB assay relative to control; assay type: functional; conditions: SF-295, 48 h, read-out: Activity; in short: as §2
[8] = test system: SK-MEL-2; experiment: Cytotoxicity against human SK-MEL-2 cells assessed as cell growth at 10 uM after 48 hrs by SRB assay relative to control; assay type: functional; conditions: SK-MEL-2, 48 h, read-out: Activity; in short: as §2
[9] = test system: OVCAR-5; experiment: Cytotoxicity against human OVCAR5 cells assessed as cell growth at 10 uM after 48 hrs by SRB assay relative to control; assay type: functional; conditions: OVCAR-5, 48 h, read-out: Activity; in short: as §2
[10] = test system: PC-3; experiment: Cytotoxicity against human PC3 cells assessed as cell growth at 10 uM after 48 hrs by SRB assay relative to control; assay type: functional; conditions: PC-3, 48 h, read-out: Activity; in short: as §2
[11] = test system: HL-60(TB); experiment: Cytotoxicity against human HL-60(TB) cells assessed as cell growth at 10 uM after 48 hrs by SRB assay relative to control; assay type: functional; conditions: HL-60, 48 h, read-out: Activity
In short: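 NCI Developmental Therapeutics Program 60-cell-line screen, first stage: a single dose of 10 μM against the panel, reported as percentage growth.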

[12] = test system: 786-0; experiment: Cytotoxicity against human 786-0 cells assessed as cell growth at 10 uM after 48 hrs by SRB assay relative to control; assay type: functional; conditions: 786-0, 48 h, read-out: Activity; in short: as §1
[13] = test system: NCI-H226; experiment: Cytotoxicity against human NCI-H226 cells assessed as cell growth at 10 uM after 48 hrs by SRB assay relative to control; assay type: functional; conditions: NCI-H226, 48 h, read-out: Activity; in short: as §2
[14] = test system: UACC-257; experiment: Cytotoxicity against human UACC257 cells assessed as cell growth at 10 uM after 48 hrs by SRB assay relative to control; assay type: functional; conditions: UACC-257, 48 h, read-out: Activity
In short: (§3)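 NCI-60 one-dose screen run by NCI DTP: each cell line exposed to a single 10 µM dose, and percentage growth recorded against untreated growth.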

[15] = test system: MDA-MB-468; experiment: Cytotoxicity against human MDA-MB-468 cells assessed as cell growth at 10 uM after 48 hrs by SRB assay relative to control; assay type: functional; conditions: MDA-MB-468, 48 h, read-out: Activity; in short: as §2
[16] = test system: SK-OV-3; experiment: Cytotoxicity against human SKOV3 cells assessed as cell growth at 10 uM after 48 hrs by SRB assay relative to control; assay type: functional; conditions: SK-OV-3, 48 h, read-out: Activity; in short: as §2
[17] = test system: NCI/ADR-RES; experiment: Cytotoxicity against human NCI/ADR-RES cells assessed as cell growth at 10 uM after 48 hrs by SRB assay relative to control; assay type: functional; conditions: read-out: Activity; in short: as §2
[18] = test system: NCI-H522; experiment: Cytotoxicity against human NCI-H522 cells assessed as cell growth at 10 uM after 48 hrs by SRB assay relative to control; assay type: functional; conditions: NCI-H522, 48 h, read-out: Activity; in short: as §2
[19] = test system: PC-3; experiment: Cytotoxicity against human PC3 cells after 48 hrs by SRB assay; assay type: functional, cell-based; conditions: PC-3, 48 h
In short: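 Second-stage NCI-60 panel run by the NCI Developmental Therapeutics Program, covering nine tumour subpanels. Five concentrations were tested: 0.01, 0.1, 1, 10 and 100 μM. Percentage growth at each level was plotted against log10 drug concentration. GI50, TGI and LC50 were read from these dose-response curves. Subpanel MID values were divided into the full-panel MID to give selectivity ratios.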

[20] = test system: A549; experiment: Cytotoxicity against human A549 cells assessed as cell growth at 10 uM after 48 hrs by SRB assay relative to control; assay type: functional; conditions: A549, 48 h, read-out: Activity; in short: as §1
[21] = Cytotoxicity against human EKVX cells assessed as cell growth at 10 uM after 48 hrs by SRB assay relative to control; assay type: functional; conditions: read-out: Activity; in short: as §1
[22] = test system: MOLT-4; experiment: Cytotoxicity against human MOLT4 cells assessed as cell growth at 10 uM after 48 hrs by SRB assay relative to control; assay type: functional; conditions: MOLT-4, 48 h, read-out: Activity; in short: as §2
[23] = test system: MDA-MB-435; experiment: Cytotoxicity against human MDA-MB-435 cells assessed as cell growth at 10 uM after 48 hrs by SRB assay relative to control; assay type: functional; conditions: MDA-MB-435, 48 h, read-out: Activity; in short: as §2
[24] = test system: SNB-19; experiment: Cytotoxicity against human SNB19 cells assessed as cell growth at 10 uM after 48 hrs by SRB assay relative to control; assay type: functional; conditions: SNB-19, 48 h, read-out: Activity; in short: as §3
[25] = test system: HOP-62; experiment: Cytotoxicity against human HOP62 cells assessed as cell growth at 10 uM after 48 hrs by SRB assay relative to control; assay type: functional; conditions: HOP-62, 48 h, read-out: Activity; in short: as §1
[26] = test system: T47D; experiment: Cytotoxicity against human T47D cells assessed as cell growth at 10 uM after 48 hrs by SRB assay relative to control; assay type: functional; conditions: read-out: Activity; in short: as §3
[27] = test system: KM12; experiment: Cytotoxicity against human KM12 cells assessed as cell growth at 10 uM after 48 hrs by SRB assay relative to control; assay type: functional; conditions: KM12, 48 h, read-out: Activity; in short: as §1
[28] = test system: HCT-15; experiment: Cytotoxicity against human HCT15 cells assessed as cell growth at 10 uM after 48 hrs by SRB assay relative to control; assay type: functional; conditions: HCT-15, 48 h, read-out: Activity; in short: as §1
[29] = test system: MDA-MB-231; experiment: Cytotoxicity against human MDA-MB-231 cells assessed as cell growth at 10 uM after 48 hrs by SRB assay relative to control; assay type: functional; conditions: MDA-MB-231, 48 h, read-out: Activity; in short: as §2

CSc1ccc(Sc2cc3c(c4nsnc24)C(=O)c2ccccc2C3=O)cc1
growth at 10 µM [1]: 104% | growth at 10 µM [2]: 96.5% | growth at 10 µM [3]: 96.5% | pIC50 [4]: < 4.82 | growth at 10 µM [5]: 56% | growth at 10 µM [6]: 108% | growth at 10 µM [7]: 98.9% | growth at 10 µM [8]: 89.3% | growth at 10 µM [9]: 108% | growth at 10 µM [10]: 78.4% | growth at 10 µM [11]: 105% | growth at 10 µM [12]: 110% | growth at 10 µM [13]: 79.7% | growth at 10 µM [14]: 110% | growth at 10 µM [15]: 82.2% | growth at 10 µM [16]: 102% | growth at 10 µM [17]: 91.8% | growth at 10 µM [18]: 95.4% | pIC50 [19]: < 4.82 | growth at 10 µM [20]: 105% | growth at 10 µM [21]: 114% | growth at 10 µM [22]: 59.9% | growth at 10 µM [23]: 118% | growth at 10 µM [24]: 102% | growth at 10 µM [25]: 102% | growth at 10 µM [26]: 86.6% | growth at 10 µM [27]: 100% | growth at 10 µM [28]: 112% | growth at 10 µM [29]: 78.8%

Cc1cc(C)cc(Sc2cc3c(c4nsnc24)C(=O)c2ccccc2C3=O)c1
growth at 10 µM [1]: 98% | growth at 10 µM [2]: 105% | growth at 10 µM [3]: 94.9% | pIC50 [4]: < 4.82 | growth at 10 µM [5]: 93.6% | growth at 10 µM [6]: 100% | growth at 10 µM [7]: 91.1% | growth at 10 µM [8]: 108% | growth at 10 µM [9]: 107% | growth at 10 µM [10]: 81.3% | growth at 10 µM [11]: 73.7% | growth at 10 µM [12]: 98.2% | growth at 10 µM [13]: 88% | growth at 10 µM [14]: 116% | growth at 10 µM [15]: 116% | growth at 10 µM [16]: 97.5% | growth at 10 µM [17]: 97.5% | growth at 10 µM [18]: 106% | pIC50 [19]: < 4.82 | growth at 10 µM [20]: 107% | growth at 10 µM [21]: 100% | growth at 10 µM [22]: 71.4% | growth at 10 µM [23]: 105% | growth at 10 µM [24]: 107% | growth at 10 µM [25]: 91% | growth at 10 µM [26]: 81.1% | growth at 10 µM [27]: 105% | growth at 10 µM [28]: 90.9% | growth at 10 µM [29]: 99.2%

Cc1ccccc1Sc1cc2c(c3nsnc13)C(=O)c1ccccc1C2=O
growth at 10 µM [1]: 89.8% | growth at 10 µM [2]: 83.7% | growth at 10 µM [3]: 78% | pIC50 [4]: < 4.82 | growth at 10 µM [5]: 85.5% | growth at 10 µM [6]: 94.2% | growth at 10 µM [7]: 105% | growth at 10 µM [8]: 73.3% | growth at 10 µM [9]: 126% | growth at 10 µM [10]: 73.3% | growth at 10 µM [11]: 79.5% | growth at 10 µM [12]: 100% | growth at 10 µM [13]: 95.7% | growth at 10 µM [14]: 87.3% | growth at 10 µM [15]: 53.7% | growth at 10 µM [16]: 93.8% | growth at 10 µM [17]: 59.5% | growth at 10 µM [18]: 74.8% | pIC50 [19]: < 4.82 | growth at 10 µM [20]: 105% | growth at 10 µM [21]: 105% | growth at 10 µM [22]: 67.3% | growth at 10 µM [23]: 80.6% | growth at 10 µM [24]: 104% | growth at 10 µM [25]: 59.5% | growth at 10 µM [26]: 51.9% | growth at 10 µM [27]: 103% | growth at 10 µM [28]: 38.6% | growth at 10 µM [29]: 60.7%
